ChEMBL document CHEMBL1146574, “A novel 5-HT receptor ligand and related cytotoxic compounds from an acid mine waste extremophile” (J Nat Prod, 2003)

Tests used:
[1] = molecular target: 5-hydroxytryptamine receptor 2A (Rattus norvegicus) (UniProt P14842); assay: Displacement of [3H]ketanserin from rat 5HT2A receptor expressed in mouse NIH3T3 cells assessed as bound radiolabeled ligand remaining by liquid scintillation relative to control; type: cell-based
Procedure, shortened: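 Crude membranes from confluent NIH 3T3 cells stably expressing rat 5-HT2A receptor (DMEM, 10% calf serum, geneticin), prepared freshly in 50 mM Tris, 4 mM CaCl2, 10 µM pargyline, pH 7.4. Tritiated ligand 0.5 nM final; nonspecific binding with 10 µM 5-HT; test compounds at 100 µM. Triplicate 1 mL reactions, 30 min at 30 °C. Glass-fiber filtration, scintillation counting, reported as percent of control binding.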

Artemia = assay: Toxicity against brine shrimp; type: organism-based; conditions: in vivo

Sequence of 5-hydroxytryptamine receptor 2A (Rattus norvegicus) (P14842 whole entry): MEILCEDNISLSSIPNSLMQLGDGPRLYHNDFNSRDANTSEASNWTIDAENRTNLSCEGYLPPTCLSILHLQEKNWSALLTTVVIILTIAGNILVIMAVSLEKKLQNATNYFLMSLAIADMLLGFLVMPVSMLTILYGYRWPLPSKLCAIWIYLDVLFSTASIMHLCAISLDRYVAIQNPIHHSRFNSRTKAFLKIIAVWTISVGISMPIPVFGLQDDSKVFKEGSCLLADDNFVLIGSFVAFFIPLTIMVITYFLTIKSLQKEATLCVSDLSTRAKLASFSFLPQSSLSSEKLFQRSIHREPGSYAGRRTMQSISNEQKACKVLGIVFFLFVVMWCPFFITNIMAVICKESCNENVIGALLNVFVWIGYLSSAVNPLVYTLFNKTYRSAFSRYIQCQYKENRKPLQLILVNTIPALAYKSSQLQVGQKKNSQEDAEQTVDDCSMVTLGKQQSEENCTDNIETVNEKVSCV

**Q.** With CC(C)=CCOc1ccc(CCO)cc1 [ETROGOL] as the molecule, how does the Activity [1] read?
**A.** The Activity was 85%.

**Q.** And the Activity (Artemia)?
**A.** The Activity was “Toxic”.

**Q.** For C[C@H]1CC[C@H]2[C@H]1C[C@]1([C@@H](C)CO)CC[C@]2(C)O1, which Activity (Artemia) is on record?
**A.** Its Activity is “Non-toxic”.

**Q.** With C=C(C)[C@@H]1CC[C@@](C)(O)[C@H]2CC[C@H](C)[C@@H]2C1 as the molecule, how does the Activity (Artemia) read?
**A.** Its Activity is “Non-toxic”.

**Q.** Which Activity (Artemia) does the source give for C[C@H]1CC[C@H]2[C@H]1C[C@H](C(C)(C)O)CC[C@@]2(C)O here?
**A.** Its Activity is “Non-toxic”.

**Q.** For CC(=O)OCCc1ccc(OCC=C(C)C)cc1 [ETROGOL ACETATE], which Activity [1] is on record?
**A.** The Activity was 11%.

**Q.** And the Activity (Artemia)?
**A.** Its Activity is “Toxic”.

**Q.** With CC(=O)NC(Cc1ccc(OCC=C(C)C)cc1)C(=O)O (stereo not given) as the molecule, how does the Activity [1] read?
**A.** The Activity was 85%.

**Q.** What about the Activity (Artemia) of the same molecule?
**A.** Its Activity is “Toxic”.

**Q.** How did the Activity [1] turn out when COC(=O)C(Cc1ccc(OCC=C(C)C)cc1)NC(C)=O (stereo not given) was run?
**A.** Its Activity is 85%.
